Measured values taken from paper PMC7347020 (Science (New York, N.Y.), 2020).
Where two headings read alike, the source gives them in different places. Each block holds one molecule with its values, some of them ahead of it.

Experiments:
PARP-1 [1] = target: T1, PARP-1 (Homo sapiens, UniProt P09874); assay: Classification of PARPi by allosteric effects; settings: based on HXMS and DNA binding studies
CATΔHD [2] = settings: cited from earlier work
PARP-1 [3] = target: T1, PARP-1; settings: cited from earlier work
PARP-1 R591C [4] = target: T2, PARP-1 R591C (Homo sapiens, UniProt P09874, R591C); assay: HXMS of PARP-1 R591C/SSB-DNA; settings: R591C mutant
T2 sequence (P09874 whole entry R591C): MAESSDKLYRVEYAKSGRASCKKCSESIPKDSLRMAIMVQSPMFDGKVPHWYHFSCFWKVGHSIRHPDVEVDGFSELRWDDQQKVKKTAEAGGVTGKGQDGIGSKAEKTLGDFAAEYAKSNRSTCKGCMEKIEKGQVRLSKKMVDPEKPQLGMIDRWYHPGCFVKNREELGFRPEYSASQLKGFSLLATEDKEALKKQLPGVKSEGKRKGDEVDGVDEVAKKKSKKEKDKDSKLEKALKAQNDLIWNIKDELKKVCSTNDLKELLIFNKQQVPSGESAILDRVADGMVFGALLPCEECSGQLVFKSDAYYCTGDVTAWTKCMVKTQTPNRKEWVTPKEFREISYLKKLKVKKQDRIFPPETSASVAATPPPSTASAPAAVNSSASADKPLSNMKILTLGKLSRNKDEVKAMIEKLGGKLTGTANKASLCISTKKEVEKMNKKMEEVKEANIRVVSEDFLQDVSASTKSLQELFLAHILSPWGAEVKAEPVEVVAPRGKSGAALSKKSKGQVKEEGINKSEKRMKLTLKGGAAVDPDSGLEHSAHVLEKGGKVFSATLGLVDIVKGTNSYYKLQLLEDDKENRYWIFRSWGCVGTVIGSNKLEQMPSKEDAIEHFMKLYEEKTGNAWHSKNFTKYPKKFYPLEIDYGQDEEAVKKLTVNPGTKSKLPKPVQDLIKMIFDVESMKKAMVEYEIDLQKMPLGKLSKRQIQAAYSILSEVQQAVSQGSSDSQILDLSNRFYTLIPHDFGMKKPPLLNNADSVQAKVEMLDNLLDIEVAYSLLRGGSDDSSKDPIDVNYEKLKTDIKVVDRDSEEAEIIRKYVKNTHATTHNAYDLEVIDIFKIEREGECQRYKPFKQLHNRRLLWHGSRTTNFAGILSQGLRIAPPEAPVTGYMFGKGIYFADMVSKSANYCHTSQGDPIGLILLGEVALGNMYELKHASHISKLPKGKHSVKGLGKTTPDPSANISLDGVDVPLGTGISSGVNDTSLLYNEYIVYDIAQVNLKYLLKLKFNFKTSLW

PARP-1 R591C [5] = target: T2, PARP-1 R591C; assay: FP DNA competition, R591C mutant; format: binding
How it was run: (§1)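 Fluorescence polarization competition used FAM-labeled SSB-DNA bound by the PARP-1 variant, challenged with unlabeled SSB-DNA, with or without test compound.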

PARP-1 [6] = target: T1, PARP-1; assay: SPR dissociation kinetics of PARP-1 from SSB-DNA; format: binding
PARP-1 D766/770A [7] = target: T3, PARP-1 D766/770A (Homo sapiens, UniProt P09874, D766A/D770A); assay: FP DNA competition, D766/770A mutant; format: binding
T3 sequence (P09874 whole entry D766A/D770A): as the sequence (P09874 whole entry R591C) above, with C591R, D766A, D770A counted along it
How it was run: as §1

PARP-1 [8] = target: T1, PARP-1; assay: HXMS of WT PARP-1/SSB-DNA complex; settings: PARP-1/SSB-DNA complex with versus without inhibitor
CATΔHD [9] = assay: DSF thermal stability, CATΔHD; format: binding
How it was run: (§2)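 Protein melting temperature was measured by differential scanning fluorimetry with and without test compound. ΔTM was taken as TM with compound minus TM without compound.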

PARP-1 CAT = PARP-1 CAT (Homo sapiens, UniProt P09874); assay: DSF thermal stability, CAT domain; format: binding
PARP-1 CAT, sequence (P09874 661-1014 limits assumed): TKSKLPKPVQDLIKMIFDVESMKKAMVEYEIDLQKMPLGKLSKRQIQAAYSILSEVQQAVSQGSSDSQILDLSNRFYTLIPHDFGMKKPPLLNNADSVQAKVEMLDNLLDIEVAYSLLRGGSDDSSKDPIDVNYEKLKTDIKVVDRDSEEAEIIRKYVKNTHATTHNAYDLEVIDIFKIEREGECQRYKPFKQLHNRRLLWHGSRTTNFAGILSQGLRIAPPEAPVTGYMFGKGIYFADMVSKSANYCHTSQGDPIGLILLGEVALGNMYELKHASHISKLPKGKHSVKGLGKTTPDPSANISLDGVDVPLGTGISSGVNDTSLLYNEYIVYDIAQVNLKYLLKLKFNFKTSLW
How it was run: as §2

WT PARP-1 = WT PARP-1 (Homo sapiens, UniProt P09874); assay: FP DNA competition; format: binding; settings: WT PARP-1, with or without inhibitor
WT PARP-1, sequence (P09874 whole entry): as the sequence (P09874 whole entry R591C) above, with C591R counted along it

PARP-1 [10] = target: T1, PARP-1; assay: FP DNA binding affinity of PARP-1 for SSB-DNA
PARP-1 D766/770A [11] = target: T3, PARP-1 D766/770A; assay: HXMS of PARP-1 D766/770A/SSB-DNA; settings: D766/770A mutant
How it was run: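 PARP-1 (2.6 μM) was mixed with SSB-DNA (5 μM) and, where applicable, inhibitor (5.2 μM). Deuterium on-exchange ran at RT in 10 mM HEPES pD 7.0, 150 mM NaCl (final 75% D2O). Samples were quenched in ice-cold buffer, frozen in liquid nitrogen, pepsin-digested, separated on C18 and analysed by electrospray MS for per-peptide deuteration.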

PARP-1 W318R [12] = target: T4, PARP-1 W318R (Homo sapiens, UniProt P09874, W318R); assay: FP DNA competition, W318R mutant; format: binding
T4 sequence (P09874 whole entry W318R): as the sequence (P09874 whole entry R591C) above, with W318R, C591R counted along it
How it was run: as §1

PARP-1 W318R [13] = target: T4, PARP-1 W318R; assay: HXMS of PARP-1 W318R/SSB-DNA; settings: W318R mutant
[14] = system: CAL51 PARP-1−/− cells transfected with PARP-1-GFP; assay: Microirradiation assay, PARP-1-GFP residence at DNA damage sites; format: cell-based
CAPAN-1 cells = assay: Cell survival assay, CAPAN-1; format: cell-based; settings: cell survival experiment
[15] = system: ADP-ribosylation activity in cells; assay: Measurement of PAR in cells; format: cell-based; settings: 0.01, 0.1, 1 and 10 μM, 0.01% MMS
How it was run: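 Cells were co-treated with test compound and 0.01% MMS. Cellular poly(ADP-ribose) was detected by western blot with an anti-pan-ADP-ribose binding reagent.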

[16] = system: SUM149PT-BRCA1mut and SUM149PT-BRCA1rev cells; assay: Cell survival assay, SUM149PT-BRCA1mut versus SUM149PT-BRCA1rev; format: cell-based
[17] = system: parental or PARP-1−/− cells; assay: Survival assay, parental or PARP-1−/− cells; format: cell-based; settings: low concentrations; parental versus PARP-1−/−
[18] = system: MMS-treated CAPAN-1 cells; assay: Chromatin fractionation assay; format: cell-based; settings: 1, 10 and 25 μM, 0.01% MMS
How it was run: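 Chromatin fractionation measured chromatin-bound PARP-1 in cells exposed to 0.01% MMS, with or without test compound.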

PARP-1 [19] = target: T1, PARP-1; assay: PARP-1 catalytic inhibition; format: biochemical; settings: catalytic inhibitory potency; not shown
[20] = system: MMS-treated CAPAN-1 cells; settings: cited from earlier work

T1 sequence (P09874 whole entry): as the sequence (P09874 whole entry R591C) above, with C591R counted along it

PARPi type by allosteric effect (PARP-1 [1]): Type I
Compound: NC(=O)c1cccc([C@@H]2O[C@H](COP(=O)(O)OP(=O)(O)OC[C@H]3O[C@@H](n4cnc5c(N)ncnc54)[C@H](O)[C@@H]3O)[C@@H](O)[C@H]2O)c1 [BAD, benzamide adenine dinucleotide]
binding to CAT versus CATΔHD (CATΔHD [2]): only bind to CATΔHD

PARPi type by allosteric effect (PARP-1 [1]): Type I | PARP-1 retention on SSB-DNA (PARP-1 R591C [5]): unaffected | influence on dissociation (kd) of PARP-1 from a DNA break (in words) (PARP-1 [6]): markedly slowed release from DNA | PARP-1 release from / retention on a DNA break (PARP-1 D766/770A [7]): insensitive | binding to CATΔHD (CATΔHD [9]): bound | binding to PARP-1 CAT (PARP-1 CAT): bound | allosteric effect on PARP-1 (HX changes) (PARP-1 D766/770A [11]): no longer influenced PARP-1 allostery | PARP-1 retention on SSB-DNA (PARP-1 W318R [12]): unaffected
Compound: Nc1ncnc2c1ncn2[C@@H]1O[C@H](C(=O)N2CCN(CC(=O)Nc3cccc4c3CNC4=O)CC2)[C@@H](O)[C@H]1O [EB-47]
affinity for PARP-1 (PARP-1 [3]): nM range | allosteric effect on PARP-1 (HX changes) (PARP-1 R591C [4]): destabilization of the αB and αF helices of the HD | allosteric effect on PARP-1 (HX changes) (PARP-1 [8]): highly localized destabilization of the helical domain (HD) | PARP-1 retention on SSB-DNA (WT PARP-1): increased the retention of WT PARP-1 on DNA | influence on PARP-1 SSB DNA binding affinity (in words) (PARP-1 [10]): large increase in SSB DNA binding affinity | allosteric effect on PARP-1 (HX changes) (PARP-1 W318R [13]): destabilization of the αB and αF helices of the HD

Compound: NC(=O)c1ccc[n+]([C@@H]2O[C@H](COP(=O)([O-])OP(=O)(O)OC[C@H]3O[C@@H](n4cnc5c(N)ncnc54)[C@H](O)[C@@H]3O)[C@@H](O)[C@H]2O)c1 [NAD^+]
binding to CAT versus CATΔHD (CATΔHD [2]): only bind to CATΔHD

PARPi type by allosteric effect (PARP-1 [1]): Type I | PARP-1 release from / retention on a DNA break (PARP-1 D766/770A [7]): still retained on DNA | PARP-1 retention on SSB-DNA (WT PARP-1): strong PARP-1 retention on a DNA break | increase in PARP-1 affinity for DNA relative to no inhibitor (PARP-1 [10]; WT PARP-1): 3.5 fold | IC50 (PARP-1 [19]): 2.6 nM
Compound: COC(=O)c1cnc(N2CCN(C(=O)c3ccc(-c4nc5c(C(N)=O)cccc5[nH]4)cc3)CC2)nc1 [UKTT15]
PARP-1-GFP residence time at sites of UV laser-induced damage [14]: increase in the PARP-1-GFP residence time | killing of CAPAN-1 cells (CAPAN-1 cells): more efficient than veliparib | inhibition of ADP-ribosylation activity in cells (PAR levels) [15]: not better than veliparib | BRCA selectivity of cell killing [16]: killing of the SUM149-BRCA1mut cells at a lower concentration compared to the SUM149PT-BRCA1rev cells | allosteric effect on PARP-1 (HX changes) (PARP-1 [8]): profound changes to the HX behavior of PARP-1 | PARP-1 dependence of cell killing [17]: required PARP-1 expression | PARP-1 trapping on DNA in cells [18]: increased ability to trap PARP-1 on DNA

PARPi type by allosteric effect (PARP-1 [1]): Type III | influence on dissociation (kd) of PARP-1 from a DNA break (in words) (PARP-1 [6]): slightly accelerated release | allosteric effect on PARP-1 (HX changes) (PARP-1 [8]): stronger allosteric effects to the HD | decrease in PARP-1 SSB DNA binding affinity (PARP-1 [10]): 3–5 fold
Compound: NC(=O)c1cccc2cn(-c3ccc([C@@H]4CCCNC4)cc3)nc12 [niraparib]

PARPi type by allosteric effect (PARP-1 [1]): Type III | influence on dissociation (kd) of PARP-1 from a DNA break (in words) (PARP-1 [6]): slightly accelerated release | allosteric effect on PARP-1 (HX changes) (PARP-1 [8]): stronger allosteric effects to the HD | decrease in PARP-1 SSB DNA binding affinity (PARP-1 [10]): 3–5 fold
Compound: CNCc1ccc(-c2[nH]c3cc(F)cc4c3c2CCNC4=O)cc1 [rucaparib]

Compound: Cn1ncnc1[C@H]1c2n[nH]c(=O)c3cc(F)cc(c23)N[C@@H]1c1ccc(F)cc1 [talazoparib]
PARP-1 trapping in cells [20]: most efficient trapper of the clinical inhibitors

PARPi type by allosteric effect (PARP-1 [1]): Type III | influence on dissociation (kd) of PARP-1 from a DNA break (in words) (PARP-1 [6]): slightly accelerated release | allosteric effect on PARP-1 (HX changes) (PARP-1 [8]): stronger allosteric effects to the HD | PARP-1 retention on SSB-DNA (WT PARP-1): not significant | decrease in PARP-1 SSB DNA binding affinity (PARP-1 [10]): 3–5 fold
Compound: C[C@]1(c2nc3c(C(N)=O)cccc3[nH]2)CCCN1 [veliparib]
PARP-1 trapping in cells ([20]; chromatin fractionation): poor PARP-1 trapper
